Assay outcomes (PubChem BioAssay)
ATG4B inh: ATG4B protease inhibitors, primary screen, biochemical, fluorescence, uHTS | Cysteine protease ATG4B (Homo sapiens), Q9Y4P1 | ATG4B cleavage of LC3-PLA2, NBD-HPC fluorescence, 1 h | inhibition, % at 8.33 µM | 0.51% of 340,000 active | AID 504462, 2011; in the data active means inhibition above about 40%
B2AR ag: beta2AR agonists driving receptor internalization, primary screen, cell-based, FAP fluorogen, flow cytometry | response, % (test concentration not listed) | Am2.2-beta2AR cells | 0.43% of 340,000 active;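 active means response above a set limit, near 3 SD of response in nonfluorescent compounds, cut at about 42% in these data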
Target sequence (P07550 whole entry, looked up): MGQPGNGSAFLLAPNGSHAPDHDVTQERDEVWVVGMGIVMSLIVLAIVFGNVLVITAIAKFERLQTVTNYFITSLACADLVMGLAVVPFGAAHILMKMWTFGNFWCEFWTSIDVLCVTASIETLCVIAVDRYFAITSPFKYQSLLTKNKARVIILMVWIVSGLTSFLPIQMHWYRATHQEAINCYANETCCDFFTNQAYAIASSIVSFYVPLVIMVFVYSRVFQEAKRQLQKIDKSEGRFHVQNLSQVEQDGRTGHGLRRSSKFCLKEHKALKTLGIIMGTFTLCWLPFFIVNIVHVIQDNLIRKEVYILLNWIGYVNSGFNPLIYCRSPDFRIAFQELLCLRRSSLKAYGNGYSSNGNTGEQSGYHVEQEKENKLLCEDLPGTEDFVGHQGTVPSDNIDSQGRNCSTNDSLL
MEKK2 mut-MEK5: MEK5 binding signal on mutant MEKK2 PB1, primary screen, biochemical, multiplex bead flow cytometry, Alexa488-MEK5. percent response, % at 10 µM. AID 1530, 2009. 0.35% of 290,000 active. Alexa488-MEK5 binding to MEKK2 mutant; in the data active means percent response above about 24%, passing the limit was not always enough
MEKK2 WT-MEK5: modulators of MEK5 binding to wildtype MEKK2, primary screen, biochemical, multiplex bead flow cytometry, Alexa488-MEK5; Mitogen-activated protein kinase kinase kinase 2 (Homo sapiens), Q9Y2U5; Alexa488-MEK5 binding to MEKK2 WT; actives lie on both sides; 1.1% of 290,000 active; binding response (% of control), % at 10 µM; in the data active means binding response below about 67% or above about 130%
Dynein transport: inhibitors of GR-EGFP nuclear translocation, primary screen, dynein cargo transport inhibitor project, imaging, high-content, 3617.4 mouse cells | test concentration mostly 20 µM; stimulated with dexamethasone, 1 µM; active compounds read low | z-score, hits read low | 0.47% of 220,000 active | AID 1381, 2008;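 active means plate z-score of nuclear minus cytoplasmic receptor signal below a set negative limit, without overly bright fluorescence or cell loss, cut at about -3.5 in these data, passing the limit was not always enough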;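 further: z-score of nuclear minus cytoplasmic ring GR-EGFP intensity difference per well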
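Medium: Induction medium lacking tetracycline, stripped serum | Probe or stimulus: 1.0 µM final dexamethasone stimulus | Schedule: 48 h induction, then 1 h compound, then 30 min agonist, 37 °C | Signal: Automated 10x imaging of fixed Hoechst-stained cells | Evaluation: Per-cell GR-EGFP intensity, nucleus versus surrounding cytoplasmic ring, well-averaged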
MEKK3 PB1 HTS: modulators of MEKK3-MEK5 PB1 binding, primary screen, biochemical, wildtype MEKK3, multiplex bead flow cytometry, Alexa488-MEK5 | bead-based flow cytometry, Alexa488-MEK5 binding to MEKK3; actives lie on both sides; 0 = blocked by unlabeled MEK5, 100 = vehicle | binding response (% of control), % at 10 µM | 1.4% of 290,000 active | AID 1529, 2009;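 active means binding response more than 3 SD above or below the average of its plate-row segment, actives on both sides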;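 further: Alexa488 bead fluorescence after subtracting the streptavidin-only scavenger bead signal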
MEKK2wt confirm: modulators of MEK5 binding to wildtype MEKK2, confirmation, biochemical, single concentration, multiplex bead flow cytometry | shares compounds with MEKK3 PB1 HTS | Alexa488-MEK5 binding to MEKK2 WT; actives lie on both sides | binding response (% of control), % at 10 µM | 2.4% of 5,900 active; in the data active means binding response below about 16% or above about 210%; inactive means in between
MEKK2mut-MEK5: mutant MEKK2 PB1-MEK5 binding signal retest – biochemical, single concentration, multiplex bead flow cytometry, confirmation; 2% of 5,900 active; Alexa488-MEK5 binding to MEKK2 mutant; shares compounds with MEKK3 PB1 HTS; percent response, % at 10 µM; in the data active means percent response mostly above about 71%, no sharp cut-off; inactive means mostly below about 38%;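 further: higher means compound restores mutant binding toward wildtype level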
MEKK3-MEK5 inh: MEKK3 wild-type PB1 binding to MEK5, inhibitors, confirmation, biochemical, bead multiplex flow cytometry, single concentration, wildtype | shares compounds with MEKK3 PB1 HTS | Alexa488-MEK5 binding to MEKK3; active compounds read low | binding response (% of control), % at 10 µM | 1.8% of 5,900 active;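 active means binding response below 72% of control, or above a set upper limit, though filed actives all read lower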;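 further: 100% = DMSO only wells and 0% = binding blocked by excess unlabeled MEK5; lower values mean stronger disruption of MEK5 binding to MEKK3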
* marks the source's active call; other numbers are inactive results; [ ] = dose if it differs, or a comment. Shown are actives, neighbours in structure and some others; about 2.9% of the full set was active somewhere.

What do the screens show for `Cc1ccccc1-n1c(SCC(=O)N/N=C/C=C/c2ccccc2[N+](=O)[O-])nc2ccccc2c1=O`?
ATG4B inh: 25; B2AR ag: -4; MEKK2 mut-MEK5: 0; MEKK2 WT-MEK5: 102; Dynein transport: 0.4; MEKK3 PB1 HTS: 134*; MEKK2wt confirm: 97; MEKK2mut-MEK5: -7; MEKK3-MEK5 inh: 104

How did COc1ccc(C(=O)NN/C(C)=C/C(=O)C(F)(F)C(F)(F)C(F)(F)F)cc1 do in these assays?
ATG4B inh: -3; B2AR ag: 5; MEKK2 mut-MEK5: -1; MEKK2 WT-MEK5: 102; Dynein transport: -0.84; MEKK3 PB1 HTS: 130*; MEKK2wt confirm: 95; MEKK2mut-MEK5: -2; MEKK3-MEK5 inh: 99

How did O=C1N[C@@H](c2ccccc2)COC(=O)[C@H](Cc2ccc(F)cc2)C/C=C\C[C@H]1CC(=O)N(CCO)Cc1ccccc1 do in these assays?
ATG4B inh: -12; B2AR ag: 3

How did Cc1ccc(NC(=S)NN(C)c2cc(C)nc(C)n2)cc1 do in these assays?
ATG4B inh: 2; B2AR ag: -3; MEKK2 mut-MEK5: 1; MEKK2 WT-MEK5: 107; Dynein transport: -0.47; MEKK3 PB1 HTS: 129*; MEKK2wt confirm: 99; MEKK2mut-MEK5: 1; MEKK3-MEK5 inh: 100

What do the screens show for `Cc1ccccc1NC(=O)c1c(Cl)nc(C)c(Cl)c1C`?
ATG4B inh: 4; B2AR ag: 0; MEKK2 mut-MEK5: -1; MEKK2 WT-MEK5: 104; Dynein transport: -0.13; MEKK3 PB1 HTS: 104

How did Cc1c(NC(=O)C(C)OC(=O)c2ccc([N+](=O)[O-])cc2Cl)c(=O)n(-c2ccccc2)n1C (stereo unspecified) do in these assays?
ATG4B inh: 8; B2AR ag: -3

What do the screens show for `O=C(CSc1nnc(-c2ccccc2F)n1C1CCCCC1)Nc1cc(C(=O)O)ccc1Cl`?
ATG4B inh: -2; B2AR ag: -6

What do the screens show for `CN1C(=O)C(CC(=O)N2CCN(C(c3ccccc3)c3ccccc3)CC2)N(C)C1=O` (stereo unspecified)?
ATG4B inh: -13; B2AR ag: -2; MEKK2 mut-MEK5: -17; MEKK2 WT-MEK5: 1.0*[inhibitor]; Dynein transport: 3.5; MEKK3 PB1 HTS: 1.0*[inhibitor]; MEKK2wt confirm: 105; MEKK2mut-MEK5: 2; MEKK3-MEK5 inh: 102

Results for Cc1cc(C(=O)NCCN2CCN(c3cccc(Cl)c3)CC2)n(-c2ccccc2)n1 ?
ATG4B inh: 1; B2AR ag: -1; MEKK2 mut-MEK5: 12; MEKK2 WT-MEK5: 124; Dynein transport: 0.1; MEKK3 PB1 HTS: 108

How did C/C(=N\NC(=O)CCc1c[nH]c2ccccc12)c1ccc([N+](=O)[O-])cc1 do in these assays?
ATG4B inh: -17; B2AR ag: -9; MEKK2 mut-MEK5: 2; MEKK2 WT-MEK5: 106; Dynein transport: -1.2; MEKK3 PB1 HTS: 105

Results for O=C(NCCCNC(=O)c1ccc(-c2cc(Cl)ccc2Cl)o1)c1cnccn1 ?
ATG4B inh: -1; B2AR ag: 5; MEKK2 mut-MEK5: 1; MEKK2 WT-MEK5: 99; MEKK3 PB1 HTS: 101
